Measured values gathered from unrelated publications.
Each line is one published result; the experiments were not run side by side.
BCHE: Cholinesterase (BCHE, Equus caballus, UniProt P81908)
MAP2K3: Dual specificity mitogen-activated protein kinase kinase 3 (MAP2K3, Homo sapiens, UniProt P46734)

Compound | target | test | conditions | quantity | result
C#Cc1n[nH]c2c(-c3cn([C@@H](C)c4ccccn4)c(=O)[nH]c3=O)cc(F)cc12 | Serine/threonine-protein kinase Nek2 (NEK2, Homo sapiens, UniProt P51955) | enzyme activity, inhibitor | 0.1 µM | inhibition | 12%
O=P(O)(O)O[C@H]1O[C@H](CO)[C@@H](O)[C@H](O)[C@H]1O | Glycogen phosphorylase, muscle form (PYGM, Oryctolagus cuniculus, UniProt P00489) | enzyme activity, substrate |  | Km | 920 µM
CCN(CC)CCCC[C@H](NC(=O)[C@H](CC(C)C)NC(=O)[C@H](C)NC(=O)[C@H](Cc1ccccc1)NC(=O)c1ccc(C(C)(C)C)cc1)C(=O)N[C@@H](CO)C(=O)OC | Transcription initiation factor TFIID subunit 1-like, BD2 (TAF1L, Homo sapiens, UniProt Q8IZX4) | thermal stability, DSF | 25 µM | ΔTm | 0.72 °C
COc1cc2c(cc1OC)C(=O)N(CC1CCN(Cc3ccsc3)CC1)C2 | BCHE | enzyme activity, inhibitor, Ellman | 1 µM | inhibition | -6.1%
Nc1ncc(-c2nc(N3CCOCC3)nc(N3CCOCC3)n2)c(C(F)F)n1 | Mitogen-activated protein kinase kinase kinase 6 (MAP3K6, Homo sapiens, UniProt O95382) | binding, competition with immobilised ligand | 10 µM | remaining binding | 76%
O=c1ccc2ccc3occc3c2o1 | Aldehyde dehydrogenase, dimeric NADP-preferring (ALDH3A1, Homo sapiens, UniProt P30838) | enzyme activity, inhibitor, absorbance | 10 µM | activity vs control | 28.3%
COc1ccc(-c2ccc(N)cc2-c2nc3ccccc3s2)cc1 | Prostaglandin G/H synthase 1 (PTGS1, Ovis aries, UniProt P05979) | enzyme activity, inhibitor, absorbance | 10 µM | inhibition | 65.4%
COc1cc2c(cc1OC)C(=O)N(CC1CCN(Cc3cccc(C#N)c3)CC1)C2 | BCHE | enzyme activity, inhibitor, Ellman | 1 µM | inhibition | 15.6%
Cc1nn(C)cc1-c1nc2c(N3CCN(Cc4ccc(Cl)cc4)CC3)c(Cl)cnc2[nH]1 | MAP2K3 | binding, competition with immobilised ligand | 1 µM | remaining binding | 100%
COc1cc2c(cc1OC)C(=O)N(Cc1ccccn1)C2 | BCHE | enzyme activity, inhibitor, Ellman | 1 µM | inhibition | -8.8%
COc1ncccc1-c1cnn2ccc(N3CCN(C(=O)OC(C)C)CC3)nc12 | SRSF protein kinase 2 (SRPK2, Homo sapiens, UniProt P78362) | binding, competition with immobilised ligand | 1 µM | remaining binding | 28%
COc1cc2c(cc1OC)C(=O)N(Cc1ccncc1)C2 | BCHE | enzyme activity, inhibitor, Ellman | 1 µM | inhibition | -0.7%
Cn1cc(-c2cccc(N3CCc4c(sc5c4CC(C)(C)C5)C3=O)c2CO)cc(Nc2ccncn2)c1=O | MAP2K3 | enzyme activity, inhibitor | 1 µM | inhibition | 2%
